# Measured values collected from several papers.
# Target: Cyclin-dependent kinase 8 (CDK8, Homo sapiens, UniProt P49336)
SMILES,assay,conditions,remaining binding
COc1ncc2cc3ccccc3nc2c1C#N,"cell-free assay, competition with immobilised ligand",5 µM,100%
COc1cnc(Nc2cccc(S(N)(=O)=O)c2)nc1N1CCN(c2ccccc2)C(=O)C1,"binding, competition with immobilised ligand",1 µM,93%
Cc1cnn2ncc(-c3ccnc(N(C)C)n3)c2c1,binding,1 µM,93%
Nc1ncc2c(n1)-c1c([nH]c3ccc(C#CC4CC4)cc13)CCCC2,"binding, competition with immobilised ligand",1 µM,100%
O=C(c1ccc(Nc2ncc(Cl)c(-c3ccc(Cl)s3)n2)cc1)N1CCC(N2CCCC2)CC1,"binding, competition with immobilised ligand",1 µM,100%
CN(CCCC(F)(F)F)c1nccc(-c2cnn3ncccc23)n1,binding,1 µM,100%
O=C(NCC1CCOCC1)c1n[nH]cc1NC(=O)c1c(F)cccc1F,"binding, competition with immobilised ligand",1 µM,100%
N#CC1(c2ccccn2)CCN(Cc2cc(C(=O)N3CCCC3)c(=O)n3ccccc23)CC1,"cell-free assay, competition with immobilised ligand",1 µM,100%
C[C@H]1CCN(c2nccc(-c3cnn4ncccc34)n2)C1,binding,1 µM,100%
O=C(NS(=O)(=O)c1ccc(NCC2CCOCC2)c([N+](=O)[O-])c1)c1ccc(N2CCN(Cc3ccc(C(F)(F)F)cc3-c3ccc(Cl)cc3)CC2)cc1Oc1cnc2[nH]ccc2c1,"cell-free assay, competition with immobilised ligand",1 µM,100%
CC1CCCN1c1nccc(-c2cnn3ncccc23)n1 (centres unmarked),binding,1 µM,100%
c1cncc(-c2cccc(Nc3nccc(NC4CCCCC4)n3)c2)c1,"binding, competition with immobilised ligand",10 µM,66%
COc1ccc2c(O[C@@H]3C[C@H]4C(=O)N[C@]5(C(=O)O)CC5/C=C\CCCCC[C@H](NC(=O)OC5CCCC5)C(=O)N4C3)cc(-c3csc(NC(=O)C(C)C)n3)nc2c1C (some centres unmarked),"cell-free assay, competition with immobilised ligand",1 µM,68%
Cc1cnc(Nc2ccc(C(=O)N3CCC(N4CCCC4)CC3)cc2)nc1-c1cc2ccccc2s1,"binding, competition with immobilised ligand",1 µM,89%
CO[C@@H](C)c1c(Nc2ccc([C@H](N(C)C(=O)C3CCS(=O)(=O)CC3)C(F)(F)F)cc2)cnc2cc(Cl)nn12,"binding, competition with immobilised ligand",1 µM,39%
c1cnn2ncc(-c3ccnc(N4CCC45COC5)n3)c2c1,binding,1 µM,100%
O=C1NC(c2ccccn2)Sc2ccccc21 (centres unmarked),"cell-free assay, competition with immobilised ligand",1 µM,78%
O=C(NCCCN1CCOCC1)c1ccc(Nc2ncc(Cl)c(-c3ccc(Cl)s3)n2)cc1,"binding, competition with immobilised ligand",1 µM,100%
CC(=O)C1=C(C)N(c2cccc(C(F)(F)F)c2)C(=O)N[C@@H]1c1ccc(C#N)nc1,"cell-free assay, competition with immobilised ligand",1 µM,65.3%
N[C@H]1CCN(c2nccc(-c3cnn4ncccc34)n2)C1,binding,1 µM,100%
